The record followed here is ChEMBL document CHEMBL4706772, “Structure-Based Design of A-1293102, a Potent and Selective BCL-X Inhibitor” (ACS Med Chem Lett, 2021).

Assay [1] concerns the target T1, Bcl-2-like protein 1 (Homo sapiens, UniProt Q07817). The experiment in a line: Binding affinity to N-terminal GST-tagged BCL-XL (unknown origin) assessed as association rate constant by SPR analysis.
The target of assay [2] is T1, Bcl-2-like protein 1. Description: Inhibition of F-Bak binding to GST-tagged BCL-XL (unknown origin) measured after 1 hr by TR-FRET assay. Background: Time-resolved FRET reads energy transfer from a long-lived donor to a nearby acceptor.
The target in assay [3] is T1, Bcl-2-like protein 1. Description: Binding affinity to N-terminal GST-tagged BCL-XL (unknown origin) assessed as residence half-life by SPR analysis. (In general: Surface plasmon resonance follows binding to a sensor surface in real time, without labels.)
Assay [4] relates to RS4-11. Description: Cytotoxicity against human RS4-11 cells assessed as reduction in cell viability measured after 48 hrs by celltiter-glo assay. It counts as functional, cell-based. As to conditions: RS4-11, 48 h. In general terms: Cellular ATP, detected with luciferase, serves as a proxy for viable cell number.
The target of assay [5] is Induced myeloid leukemia cell differentiation protein Mcl-1 (Homo sapiens, UniProt Q07820). Description: Inhibition of F-Bak binding to GST-tagged MCL1 (unknown origin) measured after 1 hr by TR-FRET assay.
Assay [6] deals with MOLT-4. Description: Cytotoxicity against human MOLT-4 cells assessed as reduction in cell viability measured after 48 hrs by celltiter-glo assay. To be noted: MOLT-4, 48 h. It counts as functional, cell-based.
Assay [7] is filed under the species Homo sapiens. Description: Selectivity ratio of Ki for inhibition of F-Bak binding to GST-tagged BCL2 (unknown origin) to Ki for inhibition of F-Bak binding to GST-tagged BCL-XL (unknown origin).
Assay [8] addresses T1, Bcl-2-like protein 1. The experiment in a line: Binding affinity to N-terminal GST-tagged BCL-XL (unknown origin) assessed as equilibrium dissociation constant by SPR analysis.
Assay [9] deals with T1, Bcl-2-like protein 1. The experiment in a line: Binding affinity to N-terminal GST-tagged BCL-XL (unknown origin) assessed as dissociation rate constant by SPR analysis.
The test system of assay [10] is MOLT-4. Description: Induction of apoptosis in human MOLT-4 cells assessed as externalization of phosphatidylserine measured after 24 hrs by annexin-V staining based flow cytometry. The class given is functional, cell-based. In short, it runs like this:
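Phosphatidylserine exposure in MOLT-4 cells was scored by annexin V binding after 24 h exposure to increasing inhibitor concentrations. Results are expressed as percent annexin V-positive cells.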

For assay [11], the system named is MOLT-4. The experiment in a line: Induction of mitochondrial membrane depolarization in human MOLT-4 cells measured after 24 hrs. It counts as functional, cell-based.
Assay [12] has as its target Apoptosis regulator Bcl-2 (Homo sapiens, UniProt P10415). Description: Inhibition of F-Bak binding to GST-tagged BCL2 (unknown origin) measured after 1 hr by TR-FRET assay.
For assay [13], the system named is MOLT-4. The experiment in a line: Induction of apoptosis in human MOLT-4 cells assessed as activation of caspase-3/7 measured after 24 hrs by caspase-3/7 fluorescence assay. It counts as functional, cell-based. In short, it runs like this:
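MOLT-4 cells incubated 24 h with a rising concentration series of inhibitor. Read-out was caspase-3 and caspase-7 activation, reported as percentage of caspase-3/-7-positive cells.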

Structures are written as SMILES.

T1 sequence (Q07817 whole entry): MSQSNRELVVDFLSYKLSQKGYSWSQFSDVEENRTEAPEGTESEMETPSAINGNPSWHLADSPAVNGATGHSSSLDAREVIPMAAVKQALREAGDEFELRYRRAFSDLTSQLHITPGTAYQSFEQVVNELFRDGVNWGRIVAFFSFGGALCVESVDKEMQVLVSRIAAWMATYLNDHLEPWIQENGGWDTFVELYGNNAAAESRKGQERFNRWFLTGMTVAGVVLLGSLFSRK
Chain of Induced myeloid leukemia cell differentiation protein Mcl-1 (Q07820 whole entry): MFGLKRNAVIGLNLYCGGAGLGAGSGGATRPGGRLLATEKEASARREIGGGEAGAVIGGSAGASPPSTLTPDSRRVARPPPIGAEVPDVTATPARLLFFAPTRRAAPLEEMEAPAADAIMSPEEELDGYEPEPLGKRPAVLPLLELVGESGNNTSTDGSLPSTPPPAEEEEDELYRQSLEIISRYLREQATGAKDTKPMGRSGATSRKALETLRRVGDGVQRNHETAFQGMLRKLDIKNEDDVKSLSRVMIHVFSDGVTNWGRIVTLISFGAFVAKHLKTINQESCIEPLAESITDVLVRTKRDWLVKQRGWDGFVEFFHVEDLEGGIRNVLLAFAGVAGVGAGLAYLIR
Chain of Apoptosis regulator Bcl-2 (P10415 whole entry): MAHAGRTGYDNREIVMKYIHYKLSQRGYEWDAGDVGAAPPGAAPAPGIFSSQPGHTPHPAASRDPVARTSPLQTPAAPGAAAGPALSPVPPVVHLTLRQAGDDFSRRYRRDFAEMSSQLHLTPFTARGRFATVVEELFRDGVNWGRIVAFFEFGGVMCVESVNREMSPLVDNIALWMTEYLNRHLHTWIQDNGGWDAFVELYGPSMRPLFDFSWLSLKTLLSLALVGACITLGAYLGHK

For orientation: Ki means a dissociation constant, usually derived from enzyme kinetics or from competition with a known ligand. A low value points to a stronger hold on the target. In general, EC50 refers to the concentration giving half of the maximal effect. By Kd is commonly meant the equilibrium constant for the complex coming apart. Regarding `CN(C)CC[C@H](CSc1ccccc1)Nc1ccc(S(=O)(=O)NC(=O)c2csc(N3CCc4cccc(C(=O)Nc5nc6ccccc6s5)c4C3)n2)cc1[N+](=O)[O-]`, the K in [1] was 2.18 10^7/M/s; in [9], 0.0109 s⁻¹. In addition, the Ki was 0.14 nM in assay [2] and above 1560 nM in assay [5]. For the same compound, the T1/2 in assay [3] amounted to 1 min. Also, the EC50 in [4] and in assay [6] was above 5000 nM each time. The Ratio Ki in assay [7] is above 220. Also, in assay [8], the dissociation constant (Kd) is 0.5 nM.
Take `O=C(NS(=O)(=O)c1ccc(N[C@H](CCN2CCOCC2)CSc2ccccc2)c(S(=O)(=O)C(F)(F)F)c1)c1csc(N2CCc3cccc(C(=O)Nc4nc5ccccc5s4)c3C2)n1`: the K in [1] was 5.88 10^5/M/s; in assay [9], 0.000234 s⁻¹. Besides, the Ki was 0.43 nM in assay [2], 193 nM in [12] and above 3900 nM in assay [5]. Further, the Activity entry in assay [10], in assay [11] and in assay [13] was “Dose-dependent effect” each time. Besides, the T1/2 in assay [3] turned out to be 49 min. The results for the half-maximal effective concentration (EC50) in assay [4] and in assay [6] were above 5000 nM and 80 nM, respectively. In addition, the Ratio Ki in assay [7] was above 220. Moreover, in [8], the Kd worked out at 0.4 nM.
